Results pooled from the literature.
FGFR3: Fibroblast growth factor receptor 3 (FGFR3, Homo sapiens, UniProt P22607)
FGFR3 G697C: Fibroblast growth factor receptor 3 (FGFR3, Homo sapiens, UniProt P22607, G697C)

SMILES | target | read-out | action | technique | tested at | measurement | value
CCCOc1ccc(OC)c(F)c1C(=O)c1ccc(C(=O)N[C@@H]2CNC[C@H]2NC(=O)c2ccc3[nH]ncc3c2)cc1 | FGFR3 | enzyme activity | inhibitor | – | 10 µM | remaining activity | 47%
COc1cc(Cl)c(C(=O)N[C@@H](CN[C@H]2CC[C@@H](N)CC2)Cc2ccc(C#N)cc2)cc1-c1ccc(CN[C@H](C)c2ccc(C)cc2)o1 | FGFR3 | enzyme activity | inhibitor | – | 1 µM | remaining activity | 85%
CN(c1nccc(-c2cnn3ncccc23)n1)C1CC1 | FGFR3 G697C | binding | – | – | 1 µM | remaining binding | 100%
COc1ccc(COc2ccc(Cc3cnc(N)nc3N)cc2OC)cc1 | FGFR3 | cell-free assay | – | – | 0.5 µM | remaining signal | 105%
CS(=O)(=O)Nc1cccc(-c2csc(NC(=O)CSc3nc4nccnc4c(=O)n3CCc3ccccc3)n2)c1 | FGFR3 | enzyme activity | inhibitor | – | 10 µM | inhibition | -15%
Cc1ccc(NC(=O)c2ccc(CN3CCN(C)CC3)cc2)cc1Nc1nc(-c2cccnc2)cs1 | FGFR3 | cell-free assay | – | – | 0.5 µM | remaining signal | 94.3%
CNCc1ccc(-c2cc(-c3nc(-c4ccc(S(=O)(=O)C(C)C)cc4)cnc3N)on2)cc1 | FGFR3 | enzyme activity | inhibitor | – | 2 µM | inhibition | 10%
C[C@@H]1CCN(c2nccc(-c3cnn4ncccc34)n2)C1 | FGFR3 G697C | binding | – | – | 1 µM | remaining binding | 100%
CNC(=O)c1ccc(Nc2ncc(C(F)(F)F)c(NCc3nccnc3N(C)S(C)(=O)=O)n2)cc1 | FGFR3 G697C | cell-free assay | – | competition with immobilised ligand | 0.1 µM | remaining binding | 100%
CN(CCCC(F)(F)F)c1nccc(-c2cnn3ncccc23)n1 | FGFR3 G697C | binding | – | – | 1 µM | remaining binding | 86%
Nc1ncnc2occ(-c3ccc(NC(=O)Nc4cc(C(F)(F)F)ccc4F)cc3)c12 | FGFR3 | cell-free assay | – | – | 20 µM | remaining signal | 0.75%
C[C@@]1(Cc2ccc(C#N)cc2)C(=O)N(c2cc(Cl)cc(Cl)c2)c2ncc(C(=O)NC3(c4nc(C5CCC5)no4)CC3)n21 | FGFR3 G697C | cell-free assay | – | competition with immobilised ligand | 1 µM | remaining binding | 100%
Cc1cc(NC(=O)c2cccc3cc(-c4cccc5[nH]nc(N)c45)ccc23)ccc1F | FGFR3 | enzyme activity | inhibitor | – | 0.1 µM | activity vs control | 98%
CC(C)CC(=O)N1CCc2nc(-c3ccc(Br)cc3)nc(N(C)Cc3ccccc3)c2C1 | FGFR3 | cell-free assay | – | competition with immobilised ligand | 0.1 µM | remaining binding | 100%
CNC(=O)c1cc(Oc2ccc(NC(=O)Nc3ccc(Cl)c(C(F)(F)F)c3)cc2)ccn1 | FGFR3 | enzyme activity | inhibitor | – | 0.3 µM | inhibition | 32%
C[C@H](c1cccc(C#N)c1)n1cc(Cl)cc(C(N)=O)c1=N | FGFR3 | cell-free assay | – | competition with immobilised ligand | 1 µM | remaining binding | 88%
Cc1ccc(C(=O)NCc2ccsc2)cc1C#Cc1cn(C(C)C)c2ncnc(N)c12 | FGFR3 | enzyme activity | inhibitor | – | 1 µM | activity vs control | 33%
CO[C@@H](C)c1c(Nc2ccc([C@H](N(C)C(=O)C3CCS(=O)(=O)CC3)C(F)(F)F)cc2)cnc2cc(Cl)nn12 | FGFR3 G697C | cell-free assay | – | competition with immobilised ligand | 1 µM | remaining binding | 86%
COc1cc2ncnc(Nc3ccc(Oc4ccccc4)c(C)c3C)c2cc1OC | FGFR3 | enzyme activity | inhibitor | – | 1 µM | inhibition | -2%
CCC(=O)N[C@H]1CC[C@@H](C(=O)N(C)c2ccc(-c3nc4ccccc4o3)cc2)C1 | FGFR3 | cell-free assay | – | competition with immobilised ligand | 1 µM | remaining binding | 98%
CC/C(=N\NC(=O)NCc1cccc(O)c1)c1ccc(O)c(C)c1O | Fibroblast growth factor receptor 3 (FGFR3, Homo sapiens, UniProt P22607, V555M) | enzyme activity | inhibitor | – | 0.1 µM | inhibition | 0.7%
